Data on nine compounds can be found in ChEMBL document CHEMBL1221201, “Extension of Drosophila melanogaster life span with a GPCR peptide inhibitor” (Nat Chem Biol, 2007).

Activity calls are given as the source filed them. The rule behind the calls is not given here. Where only a bound is given, the exact number is not on record here.

Test [1] concerns the target T1, G-protein coupled receptor Mth (Drosophila melanogaster, UniProt O97148).
T1 sequence (O97148 whole entry): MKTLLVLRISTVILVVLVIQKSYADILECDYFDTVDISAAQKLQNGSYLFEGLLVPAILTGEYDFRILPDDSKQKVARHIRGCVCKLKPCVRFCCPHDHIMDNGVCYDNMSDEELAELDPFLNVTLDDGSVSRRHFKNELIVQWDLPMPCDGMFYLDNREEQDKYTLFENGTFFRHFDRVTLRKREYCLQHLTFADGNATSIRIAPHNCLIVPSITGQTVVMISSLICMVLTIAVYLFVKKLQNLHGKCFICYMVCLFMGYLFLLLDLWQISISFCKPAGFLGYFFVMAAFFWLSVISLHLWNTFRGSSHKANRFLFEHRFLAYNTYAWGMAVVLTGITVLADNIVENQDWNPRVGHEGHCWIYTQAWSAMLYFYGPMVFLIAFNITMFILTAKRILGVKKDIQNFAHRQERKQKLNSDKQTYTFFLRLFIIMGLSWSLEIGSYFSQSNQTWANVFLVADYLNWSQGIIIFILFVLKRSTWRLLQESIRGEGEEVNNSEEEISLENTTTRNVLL
The test is described as follows: Binding affinity to Drosophila melanogaster Mth ectodomain. Put shortly:
(§1)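 Mth ectodomain (His6-tagged, C-terminal biotinylation tag, expressed in baculovirus-infected High 5 cells, biotinylated with BirA) immobilized at ~500 RU. Peptide was injected at the indicated concentrations, 45 μl per injection. Sensorgrams were double-referenced against a negative control flow cell and averaged buffer blanks. Kinetic parameters came from a global fit to a 1:1 bimolecular interaction model.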

Test [2] addresses T1, G-protein coupled receptor Mth. The test is described as follows: Inhibition of Drosophila melanogaster Mth […] transfected into human HEK cells assessed as inhibition of N-Stunted-induced Mth signaling. The class given is cell-based, HEK293. Put shortly: (§2)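 HEK 293 cells stably expressing Mth-B were plated on Matrigel and loaded with 4 μM Fluo-4 (45 min at room temperature, then 15 min at 37 °C) in HEPES pH 7.5 HBSS buffer with BSA and 2.5 mM probenecid. After baseline readings, antagonist was added, followed by agonist peptide. Calcium fluorescence (ex 494/em 520 nm) was read for ~5 min. Values were background-subtracted and fitted to sigmoidal curves.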

Test [3] has as its target T2, G-protein coupled receptor Mth (Drosophila melanogaster) (UniProt O97148).
T2 sequence (whole entry): T1 sequence (O97148 whole entry)
The test is described as follows: Inhibition of Drosophila melanogaster Mth […] transfected into human HEK cells assessed as inhibition of N-Stunted-induced Mth signaling up to 10 uM. Format: cell-based. As to conditions: HEK293. Put shortly: as §2

Test [4] has as its target T2, G-protein coupled receptor Mth (Drosophila melanogaster). The test is described as follows: Binding affinity to Drosophila melanogaster Mth ectodomain transfected in CHO cells up to 5 uM by SPR. Background: SPR reads the build-up and loss of mass on a sensor chip optically.
Test [5] concerns Drosophila melanogaster. The test is described as follows: Displacement of radiolabeled full-length R8-01 mRNA from Drosophila melanogaster Mth ectodomain up to 150 uM. Put shortly:
(§3)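 35S-methionine-labelled RNA-peptide fusions were RNase-treated and bound to Mth ectodomain immobilized on NeutrAvidin-agarose (~1 mg Mth per ml matrix). For competition, unlabelled peptide at various concentrations was included in the binding buffer during the initial binding step.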

Test [6] has as its system Drosophila melanogaster. The test is described as follows: Displacement of radiolabeled 30-mer synthetic peptide mRNA from Drosophila melanogaster Mth ectodomain at 30 uM. The procedure, abridged:
as §3

Test [7] concerns Drosophila melanogaster. The test is described as follows: Displacement of radiolabeled full-length R8-01 mRNA from Drosophila melanogaster Mth ectodomain at 10 uM. Put shortly:
as §3

For test [8], the system named is Drosophila melanogaster. The test is described as follows: Increase in mean life span of Drosophila melanogaster GAL-4/UAS--[…] transgene insertion line 41.6 at 25 degC. Format: functional. The procedure, abridged:
(§4)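 da-GAL4-driven UAS–R8-12 insertion line 41.6 male adults were maintained at 25 °C and followed by survival curves. Mean and maximal adult lifespans are the average of two independent trials, with about 90 to 120 flies per curve.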

Test [9] can be described thus: Binding affinity to G-protein coupled receptor MthW12S mutant of Drosophila melanogaster 300 nM by fluorescence microscopy. The procedure, abridged:
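Intrinsic Trp fluorescence with excitation at 295 nm. 300 nM peptide was titrated with Trp-less Mth W120S ectodomain, emission read at 345 nm, in 10 mM KH2PO4 pH 7.2, 150 mM NaCl. Complexes were mixed for 5 min in a stirred cell before reading. KD came from the titration.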

In test [10] the test system is Drosophila melanogaster. The test is described as follows: Increase in life span of Drosophila melanogaster GAL-4/UAS--[…] transgene insertion line 11.1 at 29 degC. Format: functional.
In test [11] the target is T2, G-protein coupled receptor Mth (Drosophila melanogaster). The test is described as follows: Binding affinity to Drosophila melanogaster full-length Mth-GFP transfected into CHO cells at 150 nM by fluorescence microscopy.
Test [12] has as its system Drosophila melanogaster. The test is described as follows: Increase in life span of Drosophila melanogaster GAL-4/UAS--[…] transgene insertion line 41.2 at 29 degC. Format: functional.
Test [13] has as its system Drosophila melanogaster. The test is described as follows: Increase in mean life span of Drosophila melanogaster GAL4/UAS--[…] transgene insertion line 41.6 at 29 degC. Format: functional.
Test [14] has as its system Drosophila melanogaster. The test is described as follows: Increase in maximal life span of Drosophila melanogaster GAL4/UAS--[…] transgene insertion line 41.6 at 29 degC. Format: functional.
In test [15] the test system is Drosophila melanogaster. The test is described as follows: Increase in maximal life span of Drosophila melanogaster GAL-4/UAS--[…] transgene insertion line 41.6 at 25 degC. Format: functional. Put shortly:
as §4

The target in test [16] is T2, G-protein coupled receptor Mth (Drosophila melanogaster). The test is described as follows: Binding affinity to Drosophila melanogaster Mth ectodomain at 1500 nM measured by SPR. Put shortly: as §1
The target is the same in test [17]. The test is described as follows: Binding affinity to Drosophila melanogaster Mth ectodomain at 100 nM measured by SPR. Put shortly:
as §1

For test [18] the target is unchanged. The test is described as follows: Binding affinity to Drosophila melanogaster Mth ectodomain at 900 nM measured by SPR. The procedure, abridged: as §1
The test system of test [19] is Drosophila melanogaster. The test is described as follows: Displacement of radiolabeled full-length R8-04 mRNA from Drosophila melanogaster Mth ectodomain at 10 uM. Put shortly: as §3
For test [20], the target named is T2, G-protein coupled receptor Mth (Drosophila melanogaster). The test is described as follows: Binding affinity to Drosophila melanogaster Mth ectodomain at 300 nM measured by SPR. Put shortly:
as §1

In general, Kd refers to the concentration at which binding is half-saturated. Low values mean tighter binding, high ones weaker binding. A word on the IC50: it is the concentration needed to halve the response being measured.

On to `CC[C@H](C)[C@H](NC(=O)[C@H](C)NC(=O)[C@H](CCCNC(=N)N)NC(=O)[C@H](CCC(N)=O)NC(=O)[C@@H](NC(=O)[C@H](Cc1c[nH]c2ccccc12)NC(=O)[C@@H](NC(=O)[C@H](C)NC(=O)[C@H](CCCNC(=N)N)NC(=O)[C@@H]1CCCN1C(=O)[C@H](C)N)C(C)C)[C@@H](C)CC)C(=O)N[C@@H](CCC(N)=O)C(=O)N[C@@H](C)C(=O)N[C@@H](CCSC)C(=O)N[C@@H](Cc1ccccc1)C(=O)N[C@@H](CCCNC(=N)N)C(=O)N[C@@H](CC(C)C)C(=O)N[C@@H](C)C(=O)N[C@@H](CO)C(=O)N[C@@H](CCCNC(=N)N)C(=O)N[C@@H](CCC(N)=O)C(=O)N[C@@H](CCC(=O)O)C(=O)N[C@@H](CO)C(=O)N[C@@H](CCCCN)C(=O)N[C@@H](C)C(=O)N[C@@H](Cc1ccccc1)C(=O)N[C@@H](CC(N)=O)C(=O)O`, for which, in test [1], the equilibrium dissociation constant (Kd) amounted to 18 nM. In addition, in test [2], the IC50 turned out to be 115 nM.

With `CC[C@H](C)[C@H](NC(=O)[C@H](C)NC(=O)[C@H](CCCNC(=N)N)NC(=O)[C@H](CCC(N)=O)NC(=O)[C@@H](NC(=O)[C@H](Cc1c[nH]c2ccccc12)NC(=O)[C@@H](NC(=O)[C@H](C)NC(=O)[C@H](CCCNC(=N)N)NC(=O)[C@@H]1CCCN1C(=O)[C@@H](C)N)C(C)C)[C@@H](C)CC)C(=O)N[C@@H](CCC(N)=O)C(=O)N[C@@H](C)C(=O)N[C@@H](CCSC)C(=O)N[C@@H](Cc1ccccc1)C(=O)N[C@@H](CCCNC(=N)N)C(=O)N[C@@H](CC(C)C)C(=O)N[C@@H](C)C(=O)N[C@@H](CO)C(=O)N[C@@H](CCCNC(=N)N)C(=O)N[C@@H](CCC(N)=O)C(=O)N[C@@H](CCC(=O)O)C(=O)N[C@@H](CO)C(=O)N[C@@H](CCCCN)C(=O)N[C@@H](C)C(=O)N[C@@H](Cc1ccccc1)C(=O)N[C@@H](CC(N)=O)C(=O)O`, the inhibition entry in test [3] was “inactive”.

In [1], H-GDDMYRIREFLANYRPIWVMRSNLAQL-OH registered a Kd of less than 30 nM.

On to H-MAPRAVAIQRAIQAMFRLAGY-OH, for which, in [4], the outcome was inactive.

For H-MAPRAVWIQAAIQAMFRLA-OH, the result in test [4] was inactive.

H-NVSWGSFPSSWLQRYYLAKRREADVTL-OH: the outcome in the test with Drosophila melanogaster [5] was inactive. In addition, the Activity turned out to be 79% with Drosophila melanogaster [6] and 96% in the test with Drosophila melanogaster [7]. Also, binding in [1] was characterised by a dissociation constant (Kd) of 31 nM.

In the case of H-RLVWIVRSRHFGPRLRMALLGSDRKMW-OH, the Activity is listed as 49% with Drosophila melanogaster [8]; 40% in the test on Drosophila melanogaster [10]; 31% in the test with Drosophila melanogaster [12]; 38% in the test with Drosophila melanogaster [13]; 26% with Drosophila melanogaster [14]; 36% in the test with Drosophila melanogaster [15]. In addition, the figures for the Kd in test [9] and in [1] were 15 nM and 18 nM, respectively. Besides, the result in [11] was Active. For the same compound, in [3], the inhibition result was “inactive”. In test [2], the IC50 was found to be 45 nM.

Turning to H-RYVWYLRTKHRRSLRLRSACARGSSA-OH, the dissociation constant Kd in test [1] was less than 30 nM.

With H-VRIGYTSKPGGMNPGNSYTMSIIRMLI-OH, the outcome in test [16], in test [17], in test [18] and in [20] was Active. The Activity with Drosophila melanogaster [19] was 94%. The compound also registered a Kd in test [1] of 326 nM.
